The values below come from ChEMBL document CHEMBL5608193, “Discovery of bivalent small molecule degraders of cyclin-dependent kinase 7 (CDK7)” (Eur J Med Chem, 2024).

Each structure is given as a SMILES string. The source made the active and inactive calls. The rule behind the calls is not given here.

Data set [1] deals with T1, von Hippel-Lindau disease tumor suppressor/Cyclin-dependent kinase 7 (Homo sapiens) (UniProt P50613+P40337). As to the kind of experiment: PROTAC activity at CDK7/VHL in human Jurkat cells assessed as degradation of MAT1 measured at 0.1 to 5 uM after 6 hrs incubation by Western blotting analysis. Particulars: dose 0.1-5 µM. The class given is cell-based. Summed up: (§1)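 Jurkat and OVCAR3 cells treated 6 h across a concentration series. Blots probed for CDK7, MAT1 (1:1000) and Cyclin H (1:1000) overnight at 4 °C, with β-actin control and IRDye secondaries.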
T1 sequence (P40337 whole entry, looked up): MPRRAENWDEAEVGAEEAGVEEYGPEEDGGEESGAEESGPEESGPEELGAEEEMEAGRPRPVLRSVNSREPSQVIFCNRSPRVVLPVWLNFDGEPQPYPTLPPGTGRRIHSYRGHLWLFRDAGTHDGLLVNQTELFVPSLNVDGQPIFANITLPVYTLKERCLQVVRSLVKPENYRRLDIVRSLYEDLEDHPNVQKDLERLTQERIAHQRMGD
T1 sequence (P50613 whole entry, looked up): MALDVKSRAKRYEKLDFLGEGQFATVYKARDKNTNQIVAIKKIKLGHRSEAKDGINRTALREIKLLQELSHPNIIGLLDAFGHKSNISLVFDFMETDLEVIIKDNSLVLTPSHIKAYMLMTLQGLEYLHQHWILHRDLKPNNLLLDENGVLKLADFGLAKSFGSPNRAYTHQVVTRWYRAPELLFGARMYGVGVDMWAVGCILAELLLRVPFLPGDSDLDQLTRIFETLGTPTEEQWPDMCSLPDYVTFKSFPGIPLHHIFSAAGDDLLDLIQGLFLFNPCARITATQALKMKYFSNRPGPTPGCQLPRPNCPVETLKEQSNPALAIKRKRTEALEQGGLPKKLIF

Data set [2] is described as follows: Cmax in male CD1 mouse at 10 mg/kg, IP measured upto 24 hrs by LC-MS/MS-39 analysis. Type of data set: ADME, organism-based. Particulars: in vivo. In short, it runs like this: (§2)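 Male CD1 mice, n=3, one 10 mg/kg intraperitoneal dose. Blood sampled at 0, 0.25, 0.5, 1, 2, 4, 6, 8 and 24 h. Kept on wet ice and spun to plasma (2000 g, 5 min, 4 °C) within 15 min, stored at about −70 °C. Protein precipitation with acetonitrile, then LC-MS/MS. Values are mean ± SD of three mice.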

Data set [3] concerns the target T1, von Hippel-Lindau disease tumor suppressor/Cyclin-dependent kinase 7 (Homo sapiens). The data set is described as follows: PROTAC activity at CDK7/VHL in human Jurkat cells assessed as degradation of CDK7 in presence of 1 uM MLN-4924 at 0.1 uM measured after 6 hrs incubation by immunoblot analysis. The class given is cell-based. Summed up:
(§3)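 Jurkat cells pretreated 2 h with MG132, MLN-4924, YKL-5–167 or a VHL ligand, then given degrader for 6 h. CDK7 immunoblotted: RIPA lysis, SDS-PAGE, anti-CDK7 1:1000, IRDye secondaries.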
On the technique in general: A western blot detects proteins with antibodies after separation by electrophoresis.

A short description of data set [4]: Half life in male CD1 mouse at 3 mg/kg, IV measured upto 24 hrs by LC-MS/MS-39 analysis. The class given is ADME, organism-based. Particulars: in vivo. In short, it runs like this:
(§4)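 Three male CD1 mice given a single 3 mg/kg intravenous dose. Plasma prepared on ice by centrifugation (2000 g, 5 min, 4 °C) within 15 min, held at about −70 °C. Acetonitrile precipitation, then LC-MS/MS quantitation. Mean ± SD, n=3.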

For data set [5], the system named is MOLT-4. As to the kind of experiment: Antiproliferative activity against human MOLT-4 cells assessed as cell viability measured after 72 hrs by CellTiter-Glo assay. Particulars: MOLT-4, 72 h. Type of data set: functional, cell-based. In short, it runs like this: (§5)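 Cells grown in RPMI 1640 with 10% heat-inactivated FBS and penicillin/streptomycin at 37 °C, 5% CO2, mycoplasma-negative. Seeded at 10^4/ml. Compounds dispensed digitally from 10 mM or 1 mM DMSO stocks, DMSO equalized, triplicate wells. After 72 h, CellTiter-Glo added for 10–15 min at room temperature and luminescence read.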
Background: ATP-based viability assays read luminescence as a measure of living cells.

The target of data set [6] is T1, von Hippel-Lindau disease tumor suppressor/Cyclin-dependent kinase 7 (Homo sapiens). The data set is described as follows: PROTAC activity at CDK7/VHL in human OVCAR-3 cells assessed as degradation of CDK7 at 0.1 to 5 uM measured after 6 hrs incubation by immunoblot analysis. The class given is cell-based. As to conditions: dose 0.1-5 µM.
Data set [7] has the same target. The data set is described as follows: PROTAC activity at CDK7/VHL in human Jurkat cells assessed as degradation of Cyclin H measured at 0.1 to 5 uM after 6 hrs incubation by Western blotting analysis. The class given is cell-based. As to conditions: dose 0.1-5 µM. In short, it runs like this:
as §1

Data set [8] shares this target. As to the kind of experiment: PROTAC activity at CDK7/VHL in human MOLT-4 cells assessed as degradation of CDK7 at 0.1 to 5 uM measured after 6 hrs incubation by immunoblot analysis. Particulars: dose 0.1-5 µM. Type of data set: cell-based.
A short description of data set [9]: Observed volume of distribution at steady state in male CD1 mouse at 3 mg/kg, IV measured upto 24 hrs by LC-MS/MS-39 analysis. As to conditions: in vivo, read-out: Vdss. The class given is ADME, organism-based. Summed up:
as §4

Data set [10] deals with A549. As to the kind of experiment: Antiproliferative activity against human A549 cells assessed as cell viability measured after 72 hrs by CellTiter-Glo assay. Type of data set: functional, cell-based. Particulars: A549, 72 h. Summed up: as §5
Data set [11] in a line: Cmax in male CD1 mouse at 3 mg/kg, IV measured upto 24 hrs by LC-MS/MS-39 analysis. The class given is ADME, organism-based. As to conditions: in vivo. In short, it runs like this: as §4
Data set [12] deals with T1, von Hippel-Lindau disease tumor suppressor/Cyclin-dependent kinase 7 (Homo sapiens). As to the kind of experiment: PROTAC activity at CDK7/VHL in human Jurkat cells assessed as degradation of CDK7 at 0.1 uM measured after 16 hrs incubation by immunoblot analysis relative to control. The class given is cell-based. Summed up: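 Jurkat cells given VHL-recruiting compounds at 0.1 or 1 μM for 16 h. RIPA lysis, BCA normalization, 4–20% SDS-PAGE, nitrocellulose transfer. CDK7 (1:1000) and β-actin probed overnight at 4 °C, IRDye secondaries, Odyssey detection. Quantified against control, mean ± SEM from three independent biological replicates.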

The nature of data set [13]: Half life in male CD1 mouse at 10 mg/kg, IP measured upto 24 hrs by LC-MS/MS-39 analysis. Type of data set: ADME, organism-based. Particulars: in vivo. In short, it runs like this: as §2
Data set [14] is described as follows: AUClast in male CD1 mouse at 10 mg/kg, IP measured upto 24 hrs by LC-MS/MS-39 analysis. The class given is ADME, organism-based. As to conditions: in vivo. In short, it runs like this:
as §2

Data set [15] addresses T1, von Hippel-Lindau disease tumor suppressor/Cyclin-dependent kinase 7 (Homo sapiens). The data set is described as follows: PROTAC activity at CDK7/VHL in human Jurkat cells assessed as degradation of CDK7 in presence of 10 uM (S,R,S)-AHPC-me at 0.1 uM measured after 6 hrs incubation by immunoblot analysis. Type of data set: cell-based. In short, it runs like this: as §3

The target of data set [16] is von Hippel-Lindau disease tumor suppressor/Cyclin-dependent kinase 8 (Homo sapiens) (UniProt P49336+P40337). As to the kind of experiment: PROTAC activity at CDK8/VHL in human Jurkat cells assessed as degradation of CDK7 measured at 10 to 500 nM after 6 hrs incubation by Western blotting analysis. As to conditions: dose 10-500 nM. Type of data set: cell-based.
Chain of von Hippel-Lindau disease tumor suppressor/Cyclin-dependent kinase 8 (Homo sapiens) (P40337 whole entry, looked up): as the sequence (P40337 whole entry, looked up) above
Chain of von Hippel-Lindau disease tumor suppressor/Cyclin-dependent kinase 8 (Homo sapiens) (P49336 whole entry, looked up): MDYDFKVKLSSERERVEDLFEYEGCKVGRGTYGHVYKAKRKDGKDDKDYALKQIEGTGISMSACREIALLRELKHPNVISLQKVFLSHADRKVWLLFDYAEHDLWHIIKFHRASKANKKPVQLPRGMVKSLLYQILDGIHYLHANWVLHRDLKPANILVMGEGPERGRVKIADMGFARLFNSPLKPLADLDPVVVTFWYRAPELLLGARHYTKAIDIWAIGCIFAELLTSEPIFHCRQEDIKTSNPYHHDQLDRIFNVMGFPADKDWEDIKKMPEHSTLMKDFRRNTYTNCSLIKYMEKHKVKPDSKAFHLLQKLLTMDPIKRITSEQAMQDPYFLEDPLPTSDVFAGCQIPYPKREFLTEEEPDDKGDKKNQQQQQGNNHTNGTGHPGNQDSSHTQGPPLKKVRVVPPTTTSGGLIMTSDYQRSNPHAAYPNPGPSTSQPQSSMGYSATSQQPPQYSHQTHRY
The target in data set [17] is T1, von Hippel-Lindau disease tumor suppressor/Cyclin-dependent kinase 7 (Homo sapiens). The data set is described as follows: PROTAC activity at CDK7/VHL in human Jurkat cells assessed as degradation of CDK7 in presence of 10 uM YKL-5-167 at 0.1 uM measured after 6 hrs incubation by immunoblot analysis. Type of data set: cell-based. Summed up: as §3
Data set [18] shares this target. The data set is described as follows: PROTAC activity at CDK7/VHL in human A549 cells assessed as degradation of CDK7 measured at 0.1 to 5 uM measured after 6 hrs incubation by immunoblot analysis. The class given is cell-based. Particulars: dose 0.1-5 µM.
For data set [19], the target named is von Hippel-Lindau disease tumor suppressor/Cyclin-dependent kinase 9 (Homo sapiens) (UniProt P50750+P40337). The data set is described as follows: PROTAC activity at CDK9/VHL in human Jurkat cells assessed as degradation of CDK7 measured at 10 to 500 nM after 6 hrs incubation by Western blotting analysis. The class given is cell-based. As to conditions: dose 10-500 nM.
Chain of von Hippel-Lindau disease tumor suppressor/Cyclin-dependent kinase 9 (Homo sapiens) (P40337 whole entry, looked up): as the sequence (P40337 whole entry, looked up) above
Chain of von Hippel-Lindau disease tumor suppressor/Cyclin-dependent kinase 9 (Homo sapiens) (P50750 whole entry, looked up): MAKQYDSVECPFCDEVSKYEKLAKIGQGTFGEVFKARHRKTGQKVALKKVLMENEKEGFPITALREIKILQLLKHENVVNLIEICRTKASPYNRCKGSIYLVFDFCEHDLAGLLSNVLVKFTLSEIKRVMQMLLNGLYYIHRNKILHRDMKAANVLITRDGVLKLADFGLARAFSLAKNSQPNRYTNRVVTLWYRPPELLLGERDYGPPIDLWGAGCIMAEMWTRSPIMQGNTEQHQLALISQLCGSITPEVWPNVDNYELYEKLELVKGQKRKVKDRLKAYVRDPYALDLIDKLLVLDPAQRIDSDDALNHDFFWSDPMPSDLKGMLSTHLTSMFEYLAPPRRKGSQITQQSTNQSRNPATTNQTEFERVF

A short description of data set [20]: Tmax in male CD1 mouse at 10 mg/kg, IP measured upto 24 hrs by LC-MS/MS-39 analysis. The class given is ADME, organism-based. Particulars: in vivo. Summed up:
as §2

Data set [21] concerns the target T1, von Hippel-Lindau disease tumor suppressor/Cyclin-dependent kinase 7 (Homo sapiens). As to the kind of experiment: PROTAC activity at CDK7/VHL in human SU-DHL-5 cells assessed as degradation of CDK7 at 0.1 to 5 uM measured after 6 hrs incubation by immunoblot analysis. The class given is cell-based. As to conditions: dose 0.1-5 µM.

Usually Cmax stands for the highest concentration seen after dosing. For orientation: IC50 means the concentration that gives 50% inhibition. As usually defined, the Tmax is the time from dosing to the highest level. As for `Cc1ncsc1-c1ccc([C@H](C)NC(=O)[C@@H]2C[C@@H](O)CN2C(=O)[C@@H](NC(=O)CCCC#Cc2ccc(C(=O)Nc3n[nH]c4c3CN(C(=O)N[C@H](CN(C)C)c3ccccc3)C4(C)C)cc2)C(C)(C)C)cc1`, the outcome in [1] and in data set [7] was Active. The Cmax in data set [2] came out at 3.39 µM; in data set [11] it was 17.1 µM. Moreover, the result in [3], in [15], in [16], in [17] and in data set [19] was inactive. The t1/2 in data set [4] came out at 3.76 h; in [13], 2.82 h. Also, the IC50 in data set [5] was 89 nM; in [10], 332 nM. Moreover, the Activity result in data set [6] is “Dose-Dependent Effect”; in data set [8], “Dose-Dependent Effect”; in data set [12], 95%; in [18] it was “Dose-Dependent Effect”; in data set [21] it was “Dose-Dependent Effect”. In addition, in data set [9], the Vd was 0.345 L/kg. For the same molecule, in [14], the AUClast was determined as 19.4 µM·h. Further, the Tmax in data set [20] worked out at 1 h.
